Data set [1] relates to T47D. Briefly: Antiproliferative activity against human T47D cells after 48 hrs by MTT assay.
Data set [2] has as its system PBMC. In words: Cytotoxicity against human PBMC at 100 uM after 48 hrs by MTT assay. It counts as cell-based. In outline: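 PBMCs isolated from fresh blood of a healthy donor, held in RPMI-1640 with 10% FBS and antibiotic at 37 °C, 5% CO2. About 10^4 cells seeded per well, then MTT read-out as for the T47D assay (0.5 mg/ml MTT, 4 h, acidified DMSO, 570/620 nm).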

Data set [3] has as its target T1, Estrogen receptor (Homo sapiens, UniProt P03372).
T1 sequence (P03372 whole entry): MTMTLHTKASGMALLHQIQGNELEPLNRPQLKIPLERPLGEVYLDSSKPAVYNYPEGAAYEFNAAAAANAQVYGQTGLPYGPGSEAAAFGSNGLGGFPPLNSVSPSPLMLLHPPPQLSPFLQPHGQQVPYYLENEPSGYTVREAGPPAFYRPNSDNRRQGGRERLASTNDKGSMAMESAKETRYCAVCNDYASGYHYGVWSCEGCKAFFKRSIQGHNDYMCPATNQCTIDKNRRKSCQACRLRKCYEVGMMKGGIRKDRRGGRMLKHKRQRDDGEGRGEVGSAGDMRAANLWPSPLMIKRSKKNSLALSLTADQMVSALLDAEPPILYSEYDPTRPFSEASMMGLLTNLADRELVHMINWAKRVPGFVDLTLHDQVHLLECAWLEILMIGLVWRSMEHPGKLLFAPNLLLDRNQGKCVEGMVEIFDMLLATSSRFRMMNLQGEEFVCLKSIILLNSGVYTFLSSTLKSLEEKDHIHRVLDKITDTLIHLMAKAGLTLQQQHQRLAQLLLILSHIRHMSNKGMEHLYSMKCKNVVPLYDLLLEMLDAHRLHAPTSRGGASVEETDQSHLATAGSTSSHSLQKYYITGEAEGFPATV
Briefly: Displacement of fluoromone TM from recombinant human ERalpha after 2 hrs by fluorescence polarization analysis. In a few lines: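 Fluorescence polarization kit: serially DMSO-diluted compound mixed with recombinant human ERα/Fluormone ES2 complex, at least 2 h at room temperature in the dark. Controls were oestradiol for minimum polarization and free tracer. Percent inhibition normalized; IC50 from non-linear regression as the concentration displacing half of the bound ligand.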

The test system of data set [4] is T47D. Briefly: Downregulation of ERalpha mRNA levels in human T47D cells at 15 uM after 48 hrs by semi-quantitative RT-PCR analysis. It counts as functional, cell-based. In outline:
(§1)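 T47D cells exposed 48 h; total RNA extracted with TRIzol, checked by NanoDrop and denaturing agarose gel, then reverse transcribed. ERα transcript amplified, run on agarose gel and quantified by densitometry, normalized to GAPDH; representative of three experiments.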

In data set [5] the test system is T47D. Briefly: Downregulation of ERalpha protein levels in human T47D cells at 15 uM after 48 hrs by Western blot analysis. It counts as functional. In a few lines:
(§2)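 T47D cells exposed 48 h, lysed in modified RIPA (50 mM Tris-HCl pH 7.4, 150 mM NaCl, 1 mM EDTA, 1% NP-40, protease inhibitors), protein by Bradford. 50 µg protein run on 10% SDS-PAGE, transferred to nitrocellulose, blocked with 5% milk, probed overnight at 4 °C with rabbit anti-ERα (HC-20), HRP secondary, ECL detection. Normalized to β-actin; three experiments.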

A short description of data set [6]: Drug uptake in human T47D cell nucleus at 15 uM after 24 hrs by confocal laser scanning microscopic method. The format is ADME, subcellular.
A short description of data set [7]: Drug uptake in human T47D cell plasma membrane at 15 uM after 24 hrs by confocal laser scanning microscopic method. The format is ADME, cell membranes.
The nature of data set [8]: Drug uptake in human T47D cell cytosol at 15 uM after 24 hrs by confocal laser scanning microscopic method. The format is ADME, subcellular.
The nature of data set [9]: Drug uptake in human T47D cell cytosol at 5 uM after 24 hrs by confocal laser scanning microscopic method. The format is ADME, subcellular.
The nature of data set [10]: Drug uptake in human T47D cell nucleus at 5 uM after 24 hrs by confocal laser scanning microscopic method. The format is ADME, subcellular.
A short description of data set [11]: Drug uptake in human T47D cell plasma membrane at 5 uM after 24 hrs by confocal laser scanning microscopic method. It counts as ADME, cell membranes.
The test system of data set [12] is T47D. In words: Downregulation of ERalpha mRNA levels in human T47D cells at 5 uM after 48 hrs by semi-quantitative RT-PCR analysis. It counts as functional, cell-based. In outline: as §1
The test system of data set [13] is T47D. In words: Downregulation of ERalpha protein levels in human T47D cells at 5 uM after 48 hrs by Western blot analysis. The format is functional. In outline: as §2

Data on 22 compounds can be found in ChEMBL document CHEMBL4145507, “Design, synthesis and biological evaluation of novel indole-benzimidazole hybrids targeting estrogen receptor alpha (ER-α)” (Eur J Med Chem, 2018).

The source made the active and inactive calls. The calls are words filed in the database; no cut-off is given here.

On to `c1ccc(Cn2c(-c3nc4ccccc4[nH]3)cc3ccccc32)cc1`, for which the IC50 amounted to 21.4 µM in [1] and 0.259 µM in [3]. In data set [2], the Activity entry was “Non-Toxic”.

As for `c1ccc2[nH]c(-c3nc4cccnc4[nH]3)cc2c1`, in data set [2], the Activity result was “Non-Toxic”.

For `BrC1=CN2NC(c3cc4ccccc4[nH]3)=NC2N=C1` (configuration not stated), the IC50 in data set [1] was determined as 24.4 µM. For the same compound, in data set [2], the Activity result was “Non-Toxic”.

For the compound `c1ccc2[nH]c(C3=Nc4cccc5cccc(c45)N3)cc2c1`, the results for the IC50 in [1] and in [3] were 20.5 µM and 0.202 µM, respectively. Besides, the Activity entry in data set [2] is “Non-Toxic”.

As for `c1ccc(Cn2c(-c3nc4cc5ccccc5cc4[nH]3)cc3ccccc32)cc1`, the IC50 in data set [1] stood at 13.4 µM. For the same compound, the Activity entry in [2] is “Non-Toxic”.

With `Brc1cnc2[nH]c(-c3cc4ccccc4[nH]3)nc2c1`, in data set [1], the IC50 is 21 µM. Further, in data set [2], the Activity result is recorded as “Non-Toxic”.

Turning to `c1ccc(Cn2c(-c3nc4cccnc4[nH]3)cc3ccccc32)cc1`, the Activity result in data set [2] was “Non-Toxic”.

On to `Cc1c(-c2ccc(O)cc2)n(Cc2ccc(OCCN3CCCCCC3)cc2)c2ccc(O)cc12`, for which the result in [4] was Active.

Turning to `Clc1cc2nc(-c3cc4ccccc4[nH]3)[nH]c2cc1Cl`, half-maximal inhibition in [1] (IC50) required 21.2 µM. Besides, the Activity entry in data set [2] is given as “Non-Toxic”.

Take `c1ccc2[nH]c(-c3nc4ccccc4[nH]3)cc2c1`: in data set [1], the IC50 stood at 6.2 µM. Moreover, in [2], the Activity result is “Non-Toxic”.

`c1ccc2cc3[nH]c(-c4cc5ccccc5[nH]4)nc3cc2c1` came in with an IC50 in [1] of 23.4 µM. Also, the Activity entry in data set [2] was “Non-Toxic”.

`Clc1cc2nc(-c3cc4ccccc4n3Cc3ccccc3)[nH]c2cc1Cl`: the IC50 came out at 22.5 µM in [1] and 0.0767 µM in data set [3]. In addition, the Activity result in data set [2] is “Non-Toxic”.

For the compound `Cc1cc(C)c2nc(-c3cc4ccccc4n3Cc3ccccc3)[nH]c2c1`, the values for the IC50 in data set [1] and in [3] were 21.8 µM and 0.0331 µM, respectively. Moreover, the Activity result in [2] is reported as “Non-Toxic”.

On to `O=C(c1ccccc1)c1ccc2[nH]c(-c3cc4ccccc4[nH]3)nc2c1`, for which, in data set [2], the Activity result was “Non-Toxic”. The IC50 in [3] came to 0.0469 µM.

As to `Brc1cnc2[nH]c(-c3cc4ccccc4n3Cc3ccccc3)nc2c1`, the Activity result in [2] is recorded as “Non-Toxic”. For the same compound, the IC50 in [3] is 0.3 µM.

In the case of `O=C(c1ccccc1)c1ccc2[nH]c(-c3cc4ccccc4n3Cc3ccccc3)nc2c1`, the Activity result in [2] is on record as “Non-Toxic”.

Consider `Cc1cccc2[nH]c(-c3cc4ccccc4[nH]3)nc12`, for which the IC50 in data set [1] stood at 8.9 µM; in data set [3], 0.192 µM. In [2], the Activity result is given as “Non-Toxic”.

In turn, `Cc1cc(C)c2nc(-c3cc4ccccc4[nH]3)[nH]c2c1` displayed an IC50 in data set [1] of 24.8 µM. In data set [2], the Activity entry is “Non-Toxic”.

Consider `Cc1cccc2[nH]c(-c3cc4ccccc4n3Cc3ccccc3)nc12`, for which the Activity result in data set [2] is on record as “Non-Toxic”. The IC50 in data set [3] came to 0.387 µM.

For the compound `Brc1ccc2[nH]c(-c3cc4ccccc4n3Cc3ccccc3)nc2c1`, the IC50 was 15.5 µM in data set [1] and 0.0736 µM in [3]. In addition, the values for the Activity entry in [2] and in data set [5] were “Non-Toxic” and 57.42%, respectively. Besides, in data set [4], the outcome was Active. Moreover, the Drug uptake result in data set [6] was “Not Active”; in [7], “Active”; in data set [8] it was “Active”.

With `Brc1ccc2[nH]c(-c3cc4ccccc4[nH]3)nc2c1`, the IC50 was found to be 4.99 µM in data set [1] and 0.0804 µM in data set [3]. In addition, the Activity entry in data set [2] is listed as “Non-Toxic”; in [13], 27.5%. Also, the Drug uptake result in data set [9] was “Active”; in data set [10], “Not Active”; in data set [11], “Active”. Besides, in data set [12], the outcome was Active.

Regarding `BrC1=CN2NC(c3cc4ccccc4n3Cc3ccccc3)=NC2N=C1` (configuration not stated), the Activity result in data set [2] was “Non-Toxic”. In addition, the IC50 in data set [3] was determined as 0.539 µM.
